Candida biofilm – clotrimazole potentiators killing Candida biofilms, primary screen, with clotrimazole, Alamar Blue; C. albicans biofilm + clotrimazole; inhibition, % at 6 µM; 0.14% of 85,000 active;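 active = inhibition above 20%; inactive = inhibition below 20%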;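 also: preformed 24 hr biofilms exposed to compound for 48 hr; 0% = biofilm without compound and 100% = blank killed by clotrimazole plus chlorhexidine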
FAK blocker – FAK kinase inhibitors, primary screen, biochemical; inhibition, %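 (tested at 7 µM)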; biochemical FAK kinase activity assay; 0.84% of 97,000 active; in the data active = inhibition above about 19%;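 also: 0% = DMSO and 100% = reference compound high control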
Target sequence (Q05397 whole entry, looked up): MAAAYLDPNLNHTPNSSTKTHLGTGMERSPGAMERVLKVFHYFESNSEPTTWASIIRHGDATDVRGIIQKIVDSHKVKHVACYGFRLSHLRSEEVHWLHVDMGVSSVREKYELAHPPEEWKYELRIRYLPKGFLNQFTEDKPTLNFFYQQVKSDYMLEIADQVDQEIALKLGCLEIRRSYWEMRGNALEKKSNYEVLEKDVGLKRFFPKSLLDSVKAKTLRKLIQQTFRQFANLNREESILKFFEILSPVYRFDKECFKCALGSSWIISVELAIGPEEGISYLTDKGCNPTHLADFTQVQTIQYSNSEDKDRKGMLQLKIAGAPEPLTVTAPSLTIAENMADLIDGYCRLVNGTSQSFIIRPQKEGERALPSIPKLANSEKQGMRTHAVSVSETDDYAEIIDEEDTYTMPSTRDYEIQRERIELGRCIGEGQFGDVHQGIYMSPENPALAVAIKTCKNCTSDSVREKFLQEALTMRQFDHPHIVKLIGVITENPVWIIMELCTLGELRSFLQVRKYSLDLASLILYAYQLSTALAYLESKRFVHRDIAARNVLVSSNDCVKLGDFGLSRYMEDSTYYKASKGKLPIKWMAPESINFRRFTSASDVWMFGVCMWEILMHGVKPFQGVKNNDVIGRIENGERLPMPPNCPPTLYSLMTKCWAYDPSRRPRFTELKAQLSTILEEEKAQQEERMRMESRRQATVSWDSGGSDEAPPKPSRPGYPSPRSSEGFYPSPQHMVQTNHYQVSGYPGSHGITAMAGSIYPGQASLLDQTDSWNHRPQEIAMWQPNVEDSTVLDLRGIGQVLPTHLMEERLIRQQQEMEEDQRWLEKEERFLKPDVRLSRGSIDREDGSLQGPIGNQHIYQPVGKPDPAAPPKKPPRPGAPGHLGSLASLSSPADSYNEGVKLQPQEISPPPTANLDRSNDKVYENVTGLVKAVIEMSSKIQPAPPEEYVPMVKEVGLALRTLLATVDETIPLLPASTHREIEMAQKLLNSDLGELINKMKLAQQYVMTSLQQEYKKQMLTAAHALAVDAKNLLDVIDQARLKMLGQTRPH
PTK2B oligo ant – antagonists of Pyk2 self-association, primary screen, Q293 cells, FERM NanoBiT luminescence, HTS. Protein-tyrosine kinase 2-beta (Homo sapiens), Q14289. hits give low values. z-score (the deposit names both 25 µM and 10 µM). 0.83% of 99,000 active;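 active = Z-score of -3 or lower, scaled per plate to the spread of control and sample wells; inactive = z-score above -3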;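 also: negative z-score means lost luminescence so less FERM oligomerization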
PostGolgi yeast – phenotypic screen on post-Golgi transport, primary screen; post-Golgi transport phenotypic cell assay; inhibition, % at 10 µM; 0.9% of 98,000 active;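 also: yeast cells grown in 1536-well plates; yeast grown about 18 h at 30C before absorbance read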
tolC growth inh – growth inhibitors of E. coli tolC mutant, primary screen, strain BW25113 ΔtolC::kan, 384-well | AID 573, 2007 | OD615 | 2.2% of 65,000 active | growth inhibition, % at 10 µM (by protocol);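 active = growth inhibition at or above a cutoff equal to the mean over every tested compound plus 3 SD, cut at about 60% in these data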;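 also: growth measured after 20 h incubation at 37 °C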
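Test system: tolC-deleted E. coli BW25113 | Medium: LB with kanamycin 50 µg/mL | Compound dosing: Single concentration, 10 µM final per compound | Schedule: 37 °C, 20 h exposure | Measured by: OD at 615 nm | Evaluation: Percent growth inhibition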
PostGolgi ctrl – growth inhibition of yeast control strain, primary screen, counter-screen for post-Golgi transport modulator project; inhibition, % at 10 µM; efflux-deficient yeast background strain, growth absorbance A615, 16 h; AID 738, 2007; 5% of 98,000 active
Active calls of the source: *; nt = no result given. In the library only some 6.9% were active in any assay of this set; here they are far more common. Rule as the data show it, unless noted: active = inhibition above about 30%; inactive = the rest.

SMILES | Candida biofilm | FAK blocker | PTK2B oligo ant | PostGolgi yeast | tolC growth inh | PostGolgi ctrl
CCOc1ccc(C(=O)CN2CCN(S(=O)(=O)c3ccc(Cl)cc3)CC2)cc1 | 6 | -6 | -0.05 | 1 | 19 | 32*
Cc1ccc(C(C)NC(=O)/C(C#N)=C\c2c(C)[nH]c3ccccc23)cc1 (stereo unspecified) | nt | 2 | -2.4 | -2 | nt | 59*
CCOC(=O)c1ccc(Nc2cc(C)nc(N3CCOCC3)n2)cc1 | nt | -2 | -3.2* | 3 | 40 | 7
O=C(c1noc2c1CCc1ccccc1-2)N1CCCc2ccccc21 | -6 | 3 | -1.5 | 8 | 99* | 23
COc1ccc(C)cc1NC(=O)c1nnn(Cc2cc(C)ccc2C)c1N | -2 | 5 | nt | 1 | 19 | 18
CC1CCc2c(sc3ncnc(NCCN4CCOCC4)c23)C1 (stereo unspecified) | nt | nt | nt | nt | 6 | nt
NC(=S)N/N=C\c1ccc(-c2cccc(Cl)c2Cl)o1 | 8 | 0 | -2.7 | 9 | nt | 48*
CC1=C(C(=O)OCC(C)C)C(c2cc3c(cc2Br)OCO3)NC(=O)N1C (stereo unspecified) | 9 | 10 | -2 | -2 | 66* | 38*
[O-][n+]1onc2c1CCc1nnc(-c3ccccc3)cc1-2 | 6 | 8 | 0.02 | 3 | -7 | 32*
Cc1ccc(SCCNC(=O)c2ccc(C)c([N+](=O)[O-])c2)cc1 | nt | -5 | 1.1 | 0 | nt | 9
Cc1cn2c(nc1=O)OC1C(O)C(COC(=O)c3ccccc3)OC12 (stereo unspecified) | 4 | -3 | 0.22 | 14 | -12 | 18
CCCC(=O)Nc1nc2ccc(OCC)cc2s1 | nt | 4 | nt | -20 | -15 | 6
COc1ccc(CN(CC2CCCO2)C(=O)CN2C(=O)C(C)Oc3ccc(C)cc32)cc1OC (stereo unspecified) | 3 | 2 | 1 | nt | nt | nt
C=CCn1c(N)c(C(=O)Nc2ccc(C)c(C)c2)c2nc3ccccc3nc21 | 1 | -15 | -4* | -27 | nt | 4
COc1ccccc1NC(=O)CN1C(=O)NC(CC(C)C)C1=O (stereo unspecified) | 4 | -1 | 3.3 | 4 | -10 | 48*
Cc1cc(C)nc(SCc2nnc(SCC(=O)Nc3nc(-c4ccccc4)cs3)n2C)n1 | 1 | 1 | 0.66 | nt | nt | nt
Cc1ccc(C)c2c1cc(C)c1nnc(SCc3ccccn3)n12 | nt | 0 | -0.16 | 36* | nt | 90*
COc1ccc(S(=O)(=O)Nc2cc3c4c(oc3c3ccccc23)CC(C)(C)CC4=O)cc1 | -2 | -1 | -2.1 | -14 | nt | 13
O=C1CC(N2CCN(c3ccc(Cl)c(Cl)c3)CC2)C(=O)N1 (stereo unspecified) | -4 | 3 | 0.5 | 52* | -2 | -5
CCOC(=O)N1CCN(S(=O)(=O)c2ccc(F)cc2)CC1 | 1 | -3 | -0.98 | -9 | -3 | 1
Cn1c(=O)c2c(SCC(=O)N3CCCc4ccccc43)nc(CC(C)(C)C)nc2n(C)c1=O | -1 | 1 | nt | 6 | 9 | 29
Cc1ccccc1N1C(=O)C(Cl)=C(N2CCN(c3ccccc3)CC2)C1=O | nt | 3 | -1.8 | -1 | 27 | 38*
CCOC(=O)N1CCN(c2c(NCc3ccccn3)c(=O)c2=O)CC1 | -2 | -5 | nt | -2 | -13 | 31*
COc1ccc(-c2cc3nc(C)cc(NCCO)n3n2)cc1 | 8 | -2 | -0.68 | -6 | -22 | 7
CN(C)C(=O)CSc1nc2ccccc2n1CC(=O)N1CCN(c2ccccc2)CC1 | 3 | 1 | -0.04 | 11 | nt | 27
SMILES | Candida biofilm | FAK blocker | PTK2B oligo ant | PostGolgi yeast | tolC growth inh | PostGolgi ctrl
CSc1nc(C)c2c(n1)N(c1cccc(C)c1)CC2 | nt | 1 | -0.11 | 0 | nt | 15
CCOc1ccc(Nc2cc(C)nc(N3CCOCC3)n2)cc1 | 2 | 2 | -0.36 | 17 | 1 | 1
CC(C)NC(=O)COC(=O)c1ccccc1Oc1ccccc1 | nt | -1 | -0.3 | -13 | nt | 10
CC1(C)C(=O)OC(c2cc(Br)ccc2O)C(C)(C)C1=O (stereo unspecified) | 8 | nt | nt | nt | 63* | nt
CCN(CC)CCNC(=O)c1cc2c(=O)n(C)c3ccccc3c2n1C | -4 | 1 | nt | 4 | 14 | -4
CC1CCN(S(=O)(=O)c2ccc3[nH]c(=O)cc(C(=O)O)c3c2)CC1 | 1 | 1 | 0.3 | -15 | -4 | 31*
CCCCOc1c(Br)cc(/C=N/O)cc1OCC | 11 | 4 | -1.6 | nt | nt | nt
COc1ccc(-c2cc(-c3ccccc3)c(C#N)c(S(C)(=O)=O)n2)cc1 | -3 | 1 | 14 | 4 | nt | 51*
O=C(O)CCCn1c(=O)[nH]c2ccccc2c1=O | 7 | -3 | 1.6 | 1 | -10 | -1
COC(=O)c1[nH]c2ccccc2c1NC(=O)CN1CCN(c2cccc(OC)c2)C(C)C1 (stereo unspecified) | 6 | -4 | -1.8 | -4 | 77* | 15
Cn1c2ccc(Cl)cc2c2nc3ccccc3nc21 | 3 | 0 | nt | 38* | 34 | 6
CCCCNC(=O)c1sc2ncnc(N3CCc4ccccc4C3)c2c1C | 7 | 14 | -0.27 | 0 | nt | 20
O=C(Cc1cccs1)Nc1ccc(-c2nc3ccccc3[nH]2)cc1 | nt | 2 | -0.96 | -8 | nt | -11
O=C(NCc1ccccn1)C1CCN(S(=O)(=O)N2CCCC2)CC1 | 2 | nt | -0.66 | -1 | -3 | 39*
Cn1c(=O)[nH]c(=O)c2c1nc(Br)n2CCSc1ncccn1 | 2 | 2 | -0.53 | -6 | -14 | 36*
CCC(=O)Nc1cccc(-c2nnc(-c3cccc(NC(=O)CC)c3)o2)c1 | 3 | -4 | -2.3 | -2 | nt | 9
CC1CN(c2nc(-c3ccccc3)nc3ccccc23)CC(C)O1 (stereo unspecified) | 10 | 9 | -1.1 | 3 | 44 | 41*
Cc1cc(C)c(C#N)c(N2CCCC2)n1 | 10 | 4 | 0.39 | 13 | 6 | 2
CCCn1nnc(NC(=O)C(c2ccccc2)c2ccccc2)n1 | 4 | 1 | -0.57 | 34* | nt | 8
O=C(c1cc(-c2cccc(O)c2)on1)N1CCOCC1 | 4 | nt | nt | 6 | -13 | 7
COc1ccc(Cn2nnnc2C(c2cc3cc(C)ccc3[nH]c2=O)N2CCOCC2)cc1 (stereo unspecified) | 1 | 2 | 1.2 | 13 | -8 | 44*
O=C(c1noc2c1CCc1ccccc1-2)N1CCOCC1 | 3 | -1 | -0.25 | 13 | -24 | 0
O=C(COc1ccccc1)Nc1nnc(-c2ccc(Cl)s2)o1 | 7 | 4 | nt | 12 | 96* | 20
COc1ccc2ccc3c(c2c1)N=CC1(O3)N(C)c2ccccc2C1(C)C (stereo unspecified) | 9 | 17 | -2.6 | nt | nt | nt
O=C1/C(=C/c2ccc([N+](=O)[O-])cc2)C=C(c2ccccc2)N1c1ccc(O)cc1 | 5 | 0 | -1.2 | 92* | nt | 74*
COc1cc(-c2nnc3sc(-c4ccncc4)nn23)cc(OC)c1OC | -2 | nt | nt | nt | 2 | nt
COc1cc(/C=C/C(=O)O)cc(S(=O)(=O)NCCCO)c1OC | nt | -2 | 1.2 | 2 | nt | 16
CCCc1nc2ccccc2c(C(=O)O)c1CC | 2 | -2 | -0.05 | -23 | nt | 23
